The source made the active and inactive calls. The calls are words filed in the database; no cut-off is given here.
How the values were obtained:
[1] = biological target: T1, C-C chemokine receptor type 2 (Homo sapiens, UniProt P41597); assay: Displacement of [125I]MCP1 from human CCR2b in THP1 cells; format: cell-based, THP-1
Method in brief: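 Radioligand competition with [125I]-MCP-1 on THP-1 cells. IC50 taken from dose-response curves built from duplicate points; where SD is given, value is mean of at least three independent experiments.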
Target sequence in this assay (P41597 whole entry): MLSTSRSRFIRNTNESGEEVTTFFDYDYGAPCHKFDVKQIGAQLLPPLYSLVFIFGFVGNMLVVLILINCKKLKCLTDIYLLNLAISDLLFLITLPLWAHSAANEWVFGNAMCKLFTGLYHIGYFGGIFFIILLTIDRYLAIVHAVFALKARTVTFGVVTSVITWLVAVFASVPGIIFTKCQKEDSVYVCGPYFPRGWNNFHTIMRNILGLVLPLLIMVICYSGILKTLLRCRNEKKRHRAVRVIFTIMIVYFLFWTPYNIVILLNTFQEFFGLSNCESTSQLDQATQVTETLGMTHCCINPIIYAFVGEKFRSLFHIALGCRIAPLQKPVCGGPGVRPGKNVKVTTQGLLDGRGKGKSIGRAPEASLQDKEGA

[2] = biological target: T1, C-C chemokine receptor type 2; assay: Antagonist activity at human CCR2 in THP1 cells assessed as inhibition of MCP1-induced calcium flux; format: functional, cell-based, THP-1
Method in brief: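 THP-1 cells grown in HBSS loading buffer with 1% FBS and 20 mM HEPES, spun down, then loaded 30 min with Fluo-3 AM (2 million cells/mL, 4 µM dye, 20 mM HEPES, 0.1% BSA, 5 mM probenecid). Washed three times into HEPES/NaCl/glucose buffer with 2.5 mM probenecid, 1.25 mM CaCl2 and 0.1% BSA; 150,000 cells/well. Compound added 3 min before 10^-7 M human MCP-1; intracellular Ca2+ read by FLIPR.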
Target sequence in this assay (P41597 whole entry): as above

[3] = biological target: T1, C-C chemokine receptor type 2; assay: Antagonist activity at human CCR2 in THP1 cells assessed as inhibition of calcium flux in absence of MCP1; format: functional, cell-based; conditions: THP-1
Target sequence in this assay (P41597 whole entry, looked up): as the sequence (P41597 whole entry) above

[4] = biological target: T2, C-C chemokine receptor type 1 (Homo sapiens) (UniProt P32246); assay: Displacement of [125I]MIP-1alpha from human CCR1 in THP cells at 1 uM
T2 sequence (whole entry): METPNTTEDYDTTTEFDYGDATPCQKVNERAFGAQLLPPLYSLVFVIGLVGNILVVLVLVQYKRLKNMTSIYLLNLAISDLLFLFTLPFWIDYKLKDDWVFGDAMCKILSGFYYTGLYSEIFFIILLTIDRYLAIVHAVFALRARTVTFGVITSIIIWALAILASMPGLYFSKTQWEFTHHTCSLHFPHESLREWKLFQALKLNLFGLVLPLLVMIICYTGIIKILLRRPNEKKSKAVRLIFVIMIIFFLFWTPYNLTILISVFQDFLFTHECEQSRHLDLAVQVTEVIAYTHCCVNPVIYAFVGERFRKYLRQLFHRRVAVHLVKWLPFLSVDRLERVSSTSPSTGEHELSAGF

[5] = biological target: T1, C-C chemokine receptor type 2; assay: Displacement of [125I]MCP1 from human CCR2b in HEK293 cells; format: cell-based
Method in brief: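 Competition for [125I]-MCP-1 binding on HEK293 cells transfected with human CCR2b receptor.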
Target sequence in this assay (P41597 whole entry): as the sequence (P41597 whole entry) above

[6] = biological target: T3, C-C chemokine receptor type 1 (Homo sapiens, UniProt P32246); assay: Displacement of [125I]MIP-1alpha from human CCR1 in THP cells
T3 sequence (P32246 whole entry): T2 sequence (whole entry)

Row | IC50 [1] [nM] | SMILES | other results
1 | 39 | COc1cc(CN2CC[C@@H](NC(=O)CNC(=O)c3cc(C(F)(F)F)ccc3N)C2)ccc1O | –
2 | 2400 | O=C(CNC(=O)c1cccc(Cl)c1)N[C@@H]1CCN(Cc2ccc(Cl)cc2)C1 | –
3 | 1360 | COc1ccccc1CN1CC[C@@H](NC(=O)CNC(=O)c2cccc(C(F)(F)F)c2)C1 | –
4 | 832 | O=C(CNC(=O)c1cccc([N+](=O)[O-])c1)N[C@@H]1CCN(Cc2ccc(Cl)cc2)C1 | –
5 | 2380 | Cc1cccc(C(=O)NCC(=O)N[C@@H]2CCN(Cc3ccc(Cl)cc3)C2)c1 | –
6 | 116 | Cc1ccc(CN2CC[C@@H](NC(=O)CNC(=O)c3cccc(C(F)(F)F)c3)C2)cc1 | IC50 [2]: 64 nM; Activity [3]: inactive
7 | 11 | CCc1ccc(CN2CC[C@@H](NC(=O)CNC(=O)c3cc(C(F)(F)F)ccc3N)C2)cc1 | IC50 [2]: 5.3 nM; Activity [3]: inactive
8 | 630 | O=C(CNC(=O)c1cccc(C(F)(F)F)c1)N[C@@H]1CCN(Cc2ccccc2Cl)C1 | –
9 | 3100 | Cc1cccc(CN2CC[C@@H](NC(=O)CNC(=O)c3cccc(C(F)(F)F)c3)C2)c1 | –
10 | 4.1 | Nc1cc(CN2CC[C@@H](NC(=O)CNC(=O)c3cc(C(F)(F)F)ccc3N)C2)ccc1Cl | –
11 | 1550 | O=C(CNC(=O)c1cccc(C(F)(F)F)c1)N[C@@H]1CCN(Cc2ccc([N+](=O)[O-])cc2)C1 | –
12 | > 5000 | O=C(CNC(=O)c1ccc(Cl)cc1)N[C@@H]1CCN(Cc2ccc(Cl)cc2)C1 | –
13 | 960 | O=C(CNC(=O)c1cccc(C(F)(F)F)c1)N[C@@H]1CCN(Cc2ccc(F)cc2)C1 | –
14 | 114 | COc1ccc(CN2CC[C@@H](NC(=O)CNC(=O)c3cccc(C(F)(F)F)c3)C2)cc1 | –
15 | 14 | Nc1cc(CN2CC[C@@H](NC(=O)CNC(=O)c3cc(C(F)(F)F)ccc3N)C2)ccc1O | –
16 | 489 | O=C(CNC(=O)c1cccc(OC(F)(F)F)c1)N[C@@H]1CCN(Cc2ccc(Cl)cc2)C1 | –
17 | > 10000 | O=C(CNC(=O)c1ccccc1Cl)N[C@@H]1CCN(Cc2ccc(Cl)cc2)C1 | –
18 | 26 | Nc1ccc(C(F)(F)F)cc1C(=O)NCC(=O)N[C@@H]1CCN(Cc2ccc(Cl)cc2)C1 | inhibition [4]: 25%; IC50 [2]: 23.1 nM; Activity [3]: inactive; IC50 [5]: 45 nM; IC50 [6]: > 1000 nM
19 | > 10000 | O=C(CNC(=O)c1ccccc1C(F)(F)F)N[C@@H]1CCN(Cc2ccc(Cl)cc2)C1 | –
20 | > 10000 | Nc1ccccc1C(=O)NCC(=O)N[C@@H]1CCN(Cc2ccc(Cl)cc2)C1 | –

Row | IC50 [1] [nM] | SMILES | other results
21 | > 5000 | O=C(CNC(=O)c1cccc(C(F)(F)F)c1)N[C@@H]1CCN(Cc2cccc(Cl)c2)C1 | –
22 | 3.2 | Cc1ccc(CN2CC[C@@H](NC(=O)CNC(=O)c3cc(C(F)(F)F)ccc3N)C2)c(C)c1 | IC50 [2]: 7.5 nM; Activity [3]: inactive
23 | 4330 | O=C(CNC(=O)c1cccc(F)c1)N[C@@H]1CCN(Cc2ccc(Cl)cc2)C1 | –
24 | 20 | Cc1ccc(CN2CC[C@@H](NC(=O)CNC(=O)c3cc(C(F)(F)F)ccc3N)C2)cc1 | –
25 | 204 | CSc1ccc(CN2CC[C@@H](NC(=O)CNC(=O)c3cccc(C(F)(F)F)c3)C2)cc1 | –
26 | 785 | O=C(CNC(=O)c1cccc(Br)c1)N[C@@H]1CCN(Cc2ccc(Cl)cc2)C1 | –
27 | 960 | Cc1ccccc1CN1CC[C@@H](NC(=O)CNC(=O)c2cccc(C(F)(F)F)c2)C1 | –
28 | 42 | Nc1ccc(C(F)(F)F)cc1C(=O)NCC(=O)N[C@@H]1CCN(Cc2ccc(O)cc2)C1 | –
29 | 19 | C=Cc1ccc(CN2CC[C@@H](NC(=O)CNC(=O)c3cc(C(F)(F)F)ccc3N)C2)cc1 | –
30 | 59 | CCc1ccc(CN2CC[C@@H](NC(=O)CNC(=O)c3cccc(C(F)(F)F)c3)C2)cc1 | –
31 | 690 | O=C(CNC(=O)c1cccc(C(F)(F)F)c1)N[C@@H]1CCN(Cc2ccccc2)C1 | –
32 | > 10000 | Nc1cccc(C(=O)NCC(=O)N[C@@H]2CCN(Cc3ccc(Cl)cc3)C2)c1 | –
33 | 53 | COc1ccc(CN2CC[C@@H](NC(=O)CNC(=O)c3cc(C(F)(F)F)ccc3N)C2)cc1O | –
34 | > 10000 | O=C(CNC(=O)c1ccccc1)N[C@@H]1CCN(Cc2ccc(Cl)cc2)C1 | –
35 | > 5000 | O=C(CNC(=O)c1ccc(C(F)(F)F)cc1)N[C@@H]1CCN(Cc2ccc(Cl)cc2)C1 | –
36 | 2650 | N#Cc1ccc(CN2CC[C@@H](NC(=O)CNC(=O)c3cccc(C(F)(F)F)c3)C2)cc1 | –
37 | 226 | O=C(CNC(=O)c1cccc(C(F)(F)F)c1)N[C@@H]1CCN(Cc2ccc(O)cc2)C1 | IC50 [2]: 365 nM; Activity [3]: inactive
38 | 759 | O=C(CNC(=O)c1cccc(C(F)(F)F)c1)N[C@@H]1CCN(Cc2ccccc2-c2ccc3ccccc3c2)C1 | –
39 | > 10000 | COc1cccc(C(=O)NCC(=O)N[C@@H]2CCN(Cc3ccc(Cl)cc3)C2)c1 | –
40 | 3170 | COc1cccc(CN2CC[C@@H](NC(=O)CNC(=O)c3cccc(C(F)(F)F)c3)C2)c1 | –

Row | IC50 [1] [nM] | SMILES | other results
41 | 643 | Nc1ccc(Br)cc1C(=O)NCC(=O)N[C@@H]1CCN(Cc2ccc(Cl)cc2)C1 | –
42 | 610 | O=C(CNC(=O)c1cccc(C(F)(F)F)c1)N[C@@H]1CCN(Cc2ccc(OC(F)(F)F)cc2)C1 | –
43 | 20 | COc1ccc(CN2CC[C@@H](NC(=O)CNC(=O)c3cc(C(F)(F)F)ccc3N)C2)cc1 | –
44 | 166 | O=C(CNC(=O)c1cccc(C(F)(F)F)c1)N[C@@H]1CCN(Cc2ccc(Br)cc2)C1 | –
45 | > 10000 | N#Cc1cccc(C(=O)NCC(=O)N[C@@H]2CCN(Cc3ccc(Cl)cc3)C2)c1 | –
46 | 300 | O=C(CNC(=O)c1cccc(C(F)(F)F)c1)N[C@@H]1CCN(Cc2ccc(Cl)cc2Cl)C1 | –
47 | 96 | Nc1ccc(C(F)(F)F)cc1C(=O)NCC(=O)N[C@@H]1CCN(Cc2ccc(Cl)cc2Cl)C1 | –
48 | 6.1 | Cc1ccc(CN2CC[C@@H](NC(=O)CNC(=O)c3cc(C(F)(F)F)ccc3N)C2)cc1N | –
49 | 730 | Nc1ccc(Cl)cc1C(=O)NCC(=O)N[C@@H]1CCN(Cc2ccc(Cl)cc2)C1 | –
50 | 208 | Nc1ccc([N+](=O)[O-])cc1C(=O)NCC(=O)N[C@@H]1CCN(Cc2ccc(Cl)cc2)C1 | –
51 | 308 | Nc1ccc(I)cc1C(=O)NCC(=O)N[C@@H]1CCN(Cc2ccc(Cl)cc2)C1 | –
52 | > 10000 | Cc1ccccc1C(=O)NCC(=O)N[C@@H]1CCN(Cc2ccc(Cl)cc2)C1 | –
53 | 305 | CC(=O)Nc1ccc(CN2CC[C@@H](NC(=O)CNC(=O)c3cccc(C(F)(F)F)c3)C2)cc1 | –
54 | 10000 | Cc1ccc(C(=O)NCC(=O)N[C@@H]2CCN(Cc3ccc(Cl)cc3)C2)cc1 | –
55 | 153 | COc1cc(CN2CC[C@@H](NC(=O)CNC(=O)c3cccc(C(F)(F)F)c3)C2)ccc1O | –
56 | 88 | Nc1ccc(OC(F)(F)F)cc1C(=O)NCC(=O)N[C@@H]1CCN(Cc2ccc(Cl)cc2)C1 | –
57 | 5.3 | COc1ccc(CN2CC[C@@H](NC(=O)CNC(=O)c3cc(C(F)(F)F)ccc3N)C2)cc1N | –
58 | 121 | C=Cc1ccc(CN2CC[C@@H](NC(=O)CNC(=O)c3cccc(C(F)(F)F)c3)C2)cc1 | –

Source: ChEMBL document CHEMBL1144032, “Potent antagonists of the CCR2b receptor. Part 3: SAR of the (R)-3-aminopyrrolidine series” (Bioorg Med Chem Lett, 2008)
